# From PubChem BioAssay
# Active and inactive are the calls of the source.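 How the source made its calls, unless noted: active means viability at or under a set limit in both replicates, limit being median viability minus 3 SD (cut at about 48% in these data, passing the limit was not always enough); inconclusive means at or under the limit in just one replicate; inactive means at or above the limit in both replicates.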
# Legend:
# [1] = Her2 expression decrease, cell viability multiplex – SKBR3 breast tumor cells, AlphaScreen, ATP viability, primary screen (AID 461;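 active means Her2 level under about 52% in both replicate screens, with viability over 70% of control, limit read from the data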;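 on Her2 level: lower value means less Her2 protein in the cells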;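 on viability: percent of carrier control wells set as 100% viability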); details: SKBR3 Her2 protein level, 18-24 h, measured here: SKBR3 viability, ATP luminescence, at 10 µM
# [2] = biological target: Receptor tyrosine-protein kinase erbB-2 (Homo sapiens) (UniProt P04626); assay: as above; details: 18-24 h, at 10 µM, stronger effect = lower value
# [3] = reduced viability of SK-BR-3 breast cancer cells – cell-based, 24 h, human, pilot screen (AID 572;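 active means viability at or below 10% of carrier control in both of two separate runs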;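 further: compound exposure lasted between 18 and 24 h rather than exactly 24 h; 100% = carrier-treated control wells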); details: SK-BR-3 viability, CellTiter-Glo luminescence, at 10 µM, stronger effect = lower value
# [4] = HUVEC growth inhibition – cell-based, human, primary screen (AID 575;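 active means viability at or below 30% in both replicate assays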;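 further: 100% = median of untreated cell wells with 0.1% DMSO on each plate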); details: HUVEC proliferation, CellTiter-Glo luminescence, 72 h; at 10 µM; stronger effect = lower value
# Procedure, shortened: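 Material: primary human umbilical vein endothelial cells / Schedule: 72 h exposure, 37 °C, 5% CO2, 30 min RT equilibration / Signal: ATP-based CellTiter-Glo luminescent read / Read-out basis: percent of median DMSO-control luminescence / Control set: 32 DMSO-only cell-control wells (high), 32 MePR drug-control wells (low) per plate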
# [5] = H69AR cell proliferation blockers – human, duplicate replicates, primary screen (AID 580); details: H69AR lung tumor cells viability, ATP luminescence, 72 h; at 10 µM; stronger effect = lower value;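 further: 100% = mean luminescence of untreated wells and 0% = no signal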
# [6] = MRP1 drug-resistance reversers in H69AR cells – cell-based, doxorubicin co-treatment, pilot screen (AID 601;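 active means viability loss from added drug above about 55%, and viability with drug at most 40%, in both replicates, limit read from the data, passing the limit was not always enough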); details: CellTiter-Glo, 72 h, at 10 µM; for differential viability (reversal): stronger effect = higher value
# [7] = yeast transport mutant growth inhibition pilot in 384-well plates, post-Golgi transport modulator project (AID 636; in the data active means inhibition above about 31%); details: absorbance 615 nm, about 18 h, stronger effect = higher value
# [8] = growth suppression of yeast trafficking mutant, preliminary HTS, modulators of trafficking downstream of Golgi apparatus project, 1536-format plate, OD 615 nm (AID 637; in the data active means inhibition above about 30%); details: yeast transport mutant growth, absorbance 615 nm, 18 h; stronger effect = higher value
# [9] = H69AR cells + 2 uM doxorubicin, measured here: viability with 2 uM doxorubicin, stronger effect = lower value
# [10] = H69AR cells, compound alone cytotoxicity
# Chain of Receptor tyrosine-protein kinase erbB-2 (Homo sapiens) (P04626 whole entry, looked up): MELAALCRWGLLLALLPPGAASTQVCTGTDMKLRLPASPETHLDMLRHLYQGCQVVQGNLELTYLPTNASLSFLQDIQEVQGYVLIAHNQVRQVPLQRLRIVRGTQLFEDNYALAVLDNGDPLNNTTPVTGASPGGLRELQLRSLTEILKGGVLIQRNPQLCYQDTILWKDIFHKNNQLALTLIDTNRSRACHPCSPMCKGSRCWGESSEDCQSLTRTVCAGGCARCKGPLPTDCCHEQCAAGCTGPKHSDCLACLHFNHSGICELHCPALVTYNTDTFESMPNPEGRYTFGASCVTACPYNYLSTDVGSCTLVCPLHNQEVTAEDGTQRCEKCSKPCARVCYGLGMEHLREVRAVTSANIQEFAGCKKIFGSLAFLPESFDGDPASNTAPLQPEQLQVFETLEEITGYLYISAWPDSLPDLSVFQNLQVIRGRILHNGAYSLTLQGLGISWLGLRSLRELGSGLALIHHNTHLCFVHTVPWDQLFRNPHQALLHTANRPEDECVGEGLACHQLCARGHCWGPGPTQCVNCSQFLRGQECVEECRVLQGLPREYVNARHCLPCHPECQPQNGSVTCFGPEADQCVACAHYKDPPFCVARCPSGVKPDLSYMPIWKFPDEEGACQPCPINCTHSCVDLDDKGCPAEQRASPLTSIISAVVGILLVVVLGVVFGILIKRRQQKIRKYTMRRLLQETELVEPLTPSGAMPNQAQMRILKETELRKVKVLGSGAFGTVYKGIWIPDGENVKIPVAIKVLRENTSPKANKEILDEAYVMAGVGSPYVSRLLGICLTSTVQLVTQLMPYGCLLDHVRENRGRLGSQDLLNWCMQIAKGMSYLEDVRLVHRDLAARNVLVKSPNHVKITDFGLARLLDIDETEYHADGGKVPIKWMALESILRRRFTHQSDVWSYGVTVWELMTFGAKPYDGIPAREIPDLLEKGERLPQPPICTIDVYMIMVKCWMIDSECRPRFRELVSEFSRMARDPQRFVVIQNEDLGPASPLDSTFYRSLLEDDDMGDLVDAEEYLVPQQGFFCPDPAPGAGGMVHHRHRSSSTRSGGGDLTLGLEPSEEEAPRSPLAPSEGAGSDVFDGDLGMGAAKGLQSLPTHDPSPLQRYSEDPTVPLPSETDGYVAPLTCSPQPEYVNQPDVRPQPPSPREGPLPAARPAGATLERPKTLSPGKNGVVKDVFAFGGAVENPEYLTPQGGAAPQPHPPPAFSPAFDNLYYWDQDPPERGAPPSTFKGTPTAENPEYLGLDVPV
Compound,viability [1],Her2 level [2],viability [3],viability [4],viability [5],differential viability (reversal) ([6]; H69AR cells + 2 uM doxorubicin),"viability [6, 9]","viability [6, 10]",inhibition [7],inhibition [8]
c1ccc2c(c1)[nH]c1c(N3CCC4(CC3)OCCO4)ncnc12,96.5%,77% (inactive),96.5% (inactive),65.2% (inactive),92.2% (inactive),5.46% (inactive),86.7%,92.2%,-3.87% (inactive),-3.87% (inactive)
COc1cc(OC)cc(OCC(O)Cn2cnc(-c3ccccc3)c2)c1 (stereo not given),90%,84% (inactive),90% (inactive),88% (inactive),83.8% (inactive),-11.4% (inactive),95.2%,83.8%,3.64% (inactive),-2.13% (inactive)
O=C(CSc1ncn[nH]1)c1ccco1,120%,92% (inactive),120% (inactive),95.9% (inactive),94.7% (inactive),-3.81% (inactive),98.5%,94.7%,-1.56% (inactive),0.33% (inactive)
COc1ccc(S(=O)(=O)N2CCCC2C(=O)Nc2ccc(C)cc2)cc1 (stereo not given),88%,105% (inactive),88% (inactive),92.2% (inactive),89.2% (inactive),-8.78% (inactive),98%,89.2%,-4.86% (inactive),-4.1% (inactive)
CN(C)/C=N/c1ncnc2c1cnn2-c1ccc(C(F)(F)F)cn1,108%,100% (inactive),108% (inactive),104% (inactive),81.8% (inactive),-0.51% (inactive),82.3%,81.8%,-4.42% (inactive),-4.29% (inactive)
COc1ccc(S(=O)(=O)n2nc(OC(=O)c3ccc(C)cc3)cc2N)cc1,92.5%,72% (inactive),92.5% (inactive),91.6% (inactive),97.7% (inactive),-7.45% (inactive),105%,97.7%,-4.47% (inactive),-5.67% (inactive)
O=C1CC(N2CCOCC2)C(=O)N1c1ccccc1Cl (stereo not given),103%,87.5% (inactive),103% (inactive),87.2% (inactive),104% (inactive),7.5% (inactive),96.6%,104%,-6.4% (inactive),-5.24% (inactive)
CCOC(=O)c1cccc(NC(=O)c2ccco2)c1,95.5%,92.5% (inactive),95.5% (inactive),114% (inactive),91.9% (inactive),3.72% (inactive),88.1%,91.9%,-0.77% (inactive),-1.17% (inactive)
CC(=O)c1c(C)nc(C)nc1NC(=O)Cc1ccccc1,106%,102% (inactive),106% (inactive),93.9% (inactive),93.9% (inactive),-6.36% (inactive),100%,93.9%,-5% (inactive),-3.55% (inactive)
O=C(C1CCC1)N1CCc2cc(S(=O)(=O)N3CCc4ccccc4C3)ccc21,88%,97% (inactive),88% (inactive),72.1% (inactive),89% (inactive),-5.04% (inactive),94%,89%,-5.47% (inactive),-7.54% (inactive)
Cc1sc2ncn3ncnc3c2c1C,91%,96.5% (inactive),91% (inactive),50.7% (inactive),90.5% (inactive),-8.71% (inactive),99.2%,90.5%,6.13% (inactive),4.26% (inactive)
OCC#CCSc1nnc(-c2ccccc2Br)o1,118%,109% (inactive),118% (inactive),85.3% (inactive),86.2% (inactive),5.93% (inactive),80.2%,86.2%,0% (inactive),4.26% (inactive)
Cc1noc(C)c1S(=O)(=O)N1CCCC(C(=O)NCCc2ccc(Cl)cc2)C1 (stereo not given),89%,82% (inactive),89% (inactive),98.1% (inactive),97.1% (inactive),5.35% (inactive),91.7%,97.1%,-5.34% (inactive),4.76% (inactive)
COC(=O)c1ccccc1S(=O)(=O)NC(=O)c1ccccc1,107%,74% (inactive),107% (inactive),107% (inactive),88.2% (inactive),5.66% (inactive),82.5%,88.2%,-1.82% (inactive),-3.81% (inactive)
CN(Cc1ccccc1)Cc1c[nH]c2ccccc12,87%,96.5% (inactive),87% (inactive),79.7% (inactive),89.8% (inactive),-6.54% (inactive),96.3%,89.8%,-4.61% (inactive),-1.5% (inactive)
COc1cccc2cc(C(=O)N3CCN(C45CC6CC(CC(C6)C4)C5)CC3)c(=O)oc12,93.5%,92% (inactive),93.5% (inactive),81.8% (inactive),107% (inactive),12.5% (inactive),94.7%,107%,-3.16% (inactive),-9.52% (inactive)
C=CCc1cc(OC)ccc1OCC(O)CN1CCN(c2ccc(OC)cc2)CC1 (stereo not given),82.5%,78% (inactive),82.5% (inactive),89% (inactive),99.6% (inactive),-4.29% (inactive),104%,99.6%,0.13% (inactive),8.57% (inactive)
COc1ccc(C)cc1NCc1cccc(OC)c1OC,75.5%,90.5% (inactive),75.5% (inactive),87.2% (inactive),102% (inactive),-6.87% (inactive),109%,102%,-5.41% (inactive),-6.39% (inactive)
COc1ccccc1N1CCN(CCCNC(=O)Nc2ccccc2)CC1,129%,83.5% (inactive),129% (inactive),84.5% (inactive),90.3% (inactive),-1.53% (inactive),91.8%,90.3%,-2.76% (inactive),-0.48% (inactive)
COc1cc(C)c(N)cc1C(C)C,103%,91% (inactive),103% (inactive),89.2% (inactive),94.1% (inactive),1.33% (inactive),92.8%,94.1%,-2.93% (inactive),-0.82% (inactive)
CC(=O)N1CCc2cc(Br)cc(S(=O)(=O)NCCCN3CCCC(C)C3)c21 (stereo not given),83%,93% (inactive),83% (inactive),89.9% (inactive),91.8% (inactive),0.035% (inactive),91.7%,91.8%,-2.57% (inactive),-3.93% (inactive)
Cc1ccc(NC(=O)C2CCCN(S(=O)(=O)c3cnc[nH]3)C2)cc1C (stereo not given),95%,110% (inactive),95% (inactive),102% (inactive),100% (inactive),5.56% (inactive),94.6%,100%,-5.6% (inactive),-2.3% (inactive)
COC(=O)CCCCCNc1ccc(C(=O)OC)cc1N,107%,86% (inactive),107% (inactive),98.5% (inactive),91.5% (inactive),6.14% (inactive),85.4%,91.5%,-7.16% (inactive),-6.5% (inactive)
c1cc(-c2nc3ccccc3o2)nc(-c2nc3ccccc3o2)c1,122%,94.5% (inactive),122% (inactive),90.9% (inactive),87.6% (inactive),7.43% (inactive),80.2%,87.6%,-4.21% (inactive),1.83% (inactive)
Cc1ccc(NC(=O)CCC(=O)OCC(F)(F)C(F)F)cc1,98%,106% (inactive),98% (inactive),117% (inactive),103% (inactive),-1.04% (inactive),104%,103%,-0.65% (inactive),-7.67% (inactive)
CCN(Cc1nc2ccccc2c(=O)[nH]1)Cc1cc(=O)oc2cc(C)c(C)cc12,107%,102% (inactive),107% (inactive),63% (inactive),62.9% (inactive),21% (inactive),42%,62.9%,-4.68% (inactive),-1.67% (inactive)
CC(=O)C1=C(C)NC(SCSc2ccccc2)=C(C#N)C1c1cccnc1 (stereo not given),80%,106% (inactive),80% (inactive),81.7% (inactive),94.1% (inactive),6.64% (inactive),87.5%,94.1%,0.91% (inactive),-1.64% (inactive)
Cc1c(C(=O)O)c(-c2ccccc2)nn1-c1ccccc1,103%,104% (inactive),103% (inactive),96.9% (inactive),92.1% (inactive),4.64% (inactive),87.5%,92.1%,-2.99% (inactive),-2.3% (inactive)
Cc1cc2c(cc1C)C(=O)NC(C)(C)C2,104%,98% (inactive),104% (inactive),79.4% (inactive),95.2% (inactive),-13.8% (inactive),109%,95.2%,-2.7% (inactive),-1.15% (inactive)
